Results taken from ChEMBL document CHEMBL1142105, “Bioactive metabolites from the Caribbean sponge Aka coralliphagum” (J Nat Prod, 2007).
Converted amounts (≈) assume the structure as drawn.

What was measured:
[1] = DPPH radical scavenging activity at 200 umol/L relative to control; assay type: functional
Procedure, shortened: (§1)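 Samples in EtOH (1000 µL at 200 or 40 µM) were mixed with 250 µL of 1 mM DPPH stock and 750 µL EtOH, then held at RT in the dark for 30 min. Absorbance was read at 517 nm. Scavenging % = 100 − (A sample × 100/A control).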

[2] = DPPH radical scavenging activity at 40 umol/L relative to control; assay type: functional; procedure, shortened: as §1
Wickerhamomyces anomalus = experiment: Antimicrobial activity against Hansenula anomala at 20 ug by agar diffusion test; assay type: functional; settings: read-out: IZ
Procedure, shortened: (§2)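 Yeasts from the HZI collection were seeded into agar medium at a final OD of 0.1. Paper disks (6 mm) carried 20 µg of compound, applied as 20 µL of 1 mg/mL in MeOH. Plates were kept at 30 °C, and inhibition zone diameters (mm) were measured at days 1 and 2.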

Mycolicibacterium phlei = experiment: Antimicrobial activity against Mycobacterium phlei at 20 ug by agar diffusion test; assay type: functional; settings: read-out: IZ
Procedure, shortened: (§3)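 Agar diffusion on 6 mm paper disks loaded with 20 µL of a 1 mg/mL methanol solution (20 µg). Bacteria from the HZI collection were grown on standard media and seeded into agar medium at a final OD of 0.01. Plates were incubated at 30 °C, and inhibition zone diameter (mm) was read after 1 and 2 days.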

Micrococcus luteus = experiment: Antimicrobial activity against Micrococcus luteus at 20 ug by agar diffusion test; assay type: functional; settings: read-out: IZ; procedure, shortened: as §3
Pseudomonas aeruginosa = experiment: Antimicrobial activity against Pseudomonas aeruginosa at 20 ug by agar diffusion test; assay type: functional; settings: read-out: IZ; procedure, shortened: as §3
Klebsiella pneumoniae = experiment: Antimicrobial activity against Klebsiella pneumoniae at 20 ug by agar diffusion test; assay type: functional; settings: read-out: IZ; procedure, shortened: as §3
L929 = experiment: Cytotoxicity against mouse L929 cells by MTT assay; assay type: cell-based
Procedure, shortened: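 L929 mouse fibroblasts (DSMZ) were grown in high-glucose DME with 10% fetal calf serum at 37 °C and 10% CO2. Cell suspension (120 µL at 50 000/mL) was added to 60 µL of serial compound dilutions in microtiter plates. Growth was determined by MTT after 5 days, with concentrations expressed in µg/mL.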

Saccharomyces cerevisiae = experiment: Antimicrobial activity against Saccharomyces cerevisiae at 20 ug by agar diffusion test; assay type: functional; settings: read-out: IZ; procedure, shortened: as §2
Escherichia coli = experiment: Antimicrobial activity against Escherichia coli tolC at 20 ug by agar diffusion test; assay type: functional; settings: read-out: IZ; procedure, shortened: as §3
Staphylococcus aureus = experiment: Antimicrobial activity against Staphylococcus aureus at 20 ug by agar diffusion test; assay type: functional; settings: read-out: IZ; procedure, shortened: as §3
Aspergillus fumigatus = experiment: Antimicrobial activity against Aspergillus fumigatus at 20 ug by agar diffusion test; assay type: functional; settings: read-out: IZ
Procedure, shortened: (§4)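 Fungal spores were rinsed from well-grown Petri dishes with 10 mL sterile water, and 1 mL of the suspension was mixed into 100 mL molten agar. Disks (6 mm) with 20 µg compound (20 µL, 1 mg/mL in methanol) were placed on the agar. Plates were incubated at 30 °C, and zone diameter (mm) was scored after 1 and 2 days.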

[3] = tested on: Globisporangium debaryanum; experiment: Antimicrobial activity against Pythium debaryanum at 20 ug by agar diffusion test; assay type: functional; settings: read-out: IZ; procedure, shortened: as §4
Candida albicans = experiment: Antimicrobial activity against Candida albicans at 20 ug by agar diffusion test; assay type: functional; settings: read-out: IZ; procedure, shortened: as §2
Botrytis cinerea = experiment: Antimicrobial activity against Botrytis cinerea at 20 ug by agar diffusion test; assay type: functional; settings: read-out: IZ; procedure, shortened: as §4

SMILES	Activity [1]	Activity [2]	zone of inhibition at 20 µg/disc (Wickerhamomyces anomalus)	zone of inhibition at 20 µg/disc (Mycolicibacterium phlei)	zone of inhibition at 20 µg/disc (Micrococcus luteus)	zone of inhibition at 20 µg/disc (Pseudomonas aeruginosa)	zone of inhibition at 20 µg/disc (Klebsiella pneumoniae)	Activity (L929)	zone of inhibition at 20 µg/disc (Saccharomyces cerevisiae)	zone of inhibition at 20 µg/disc (Escherichia coli)	zone of inhibition at 20 µg/disc (Staphylococcus aureus)	zone of inhibition at 20 µg/disc (Aspergillus fumigatus)	zone of inhibition at 20 µg/disc [3]	zone of inhibition at 20 µg/disc (Candida albicans)	zone of inhibition at 20 µg/disc (Botrytis cinerea)	IC50 (L929)
O=C1O[C@H]([C@@H](O)CO)C(O)=C1O	95.3%	27%														
C[C@H]1CCC2C(C)(C)CCC[C@]2(C)/C1=C/c1cc(O)c(O)c(/C=N/CCS(=O)(=O)O)c1OS(=O)(=O)O (some centres undefined) [SIPHONODICTYAL B1]	80.8%	23.5%	0 mm	0 mm	0 mm	0 mm	0 mm	10 µg/mL	0 mm	0 mm	12 mm	0 mm	0 mm	0 mm	13 mm	
C[C@H]1CCC2C(C)(C)CCC[C@]2(C)/C1=C/c1cc(O)c(O)c(C=O)c1OS(=O)(=O)O (some centres undefined) [SIPHONODICTYAL B2]	88.8%	25.3%		0 mm	0 mm	0 mm	0 mm		0 mm	0 mm	13 mm	0 mm	0 mm	0 mm	15 mm	6 µg/mL (≈ 13.7 µM)
C[C@H]1CCC2C(C)(C)CCC[C@]2(C)/C1=C/c1cc(OS(=O)(=O)O)c(O)c(C=O)c1OS(=O)(=O)O (some centres undefined) [SIPHONODICTYAL B3]			0 mm	0 mm	0 mm	0 mm	0 mm	> 40 µg/mL	0 mm	0 mm	0 mm	0 mm	0 mm	0 mm	0 mm	
C[C@H]1CCC2C(C)(C)CCC[C@]2(C)/C1=C/c1cc(O)c(O)c(C=O)c1O (some centres undefined) [SIPHONODICTYAL B]								0.2 µg/mL	0 mm	9 mm	12 mm	15 mm				
C=C1CCCC2[C@](C)(Cc3cc(C=O)cc(O)c3OS(=O)(=O)O)[C@@H](C)CC[C@]12C (some centres undefined) [SIPHONODICTYAL G]	32.2%	5.9%	0 mm	0 mm	0 mm	0 mm	0 mm	10 µg/mL	0 mm	0 mm	0 mm	0 mm	0 mm	0 mm	0 mm	
C=C1CCCC2[C@](C)(Cc3cc(CO)cc(O)c3OS(=O)(=O)O)[C@@H](C)CC[C@]12C (some centres undefined) [SIPHONODICTYOL G]	39.8%	2.6%	0 mm	0 mm	0 mm	0 mm	0 mm	> 40 µg/mL	0 mm	0 mm	0 mm	0 mm	0 mm	0 mm	15 mm	
